Experimental data as given in ChEMBL document CHEMBL3232740, “Differences in conformational dynamics between Plasmodium falciparum and human Hsp90 orthologues enable the structure-based discovery of pathogen-selective inhibitors” (J Med Chem, 2014).
Active and inactive are the calls of the source. No cut-off for these calls is given here.

Experiments:
HSP90 = target: T1, HSP90 (Plasmodium falciparum 3D7, UniProt Q8IL32); assay: Binding affinity to N-terminal FLAG-tagged Plasmodium falciparum recombinant HSP90 (1 to 223) expressed in Escherichia coli BL21(DE3) by microscale thermophoresis assay
T1 sequence (Q8IL32 whole entry): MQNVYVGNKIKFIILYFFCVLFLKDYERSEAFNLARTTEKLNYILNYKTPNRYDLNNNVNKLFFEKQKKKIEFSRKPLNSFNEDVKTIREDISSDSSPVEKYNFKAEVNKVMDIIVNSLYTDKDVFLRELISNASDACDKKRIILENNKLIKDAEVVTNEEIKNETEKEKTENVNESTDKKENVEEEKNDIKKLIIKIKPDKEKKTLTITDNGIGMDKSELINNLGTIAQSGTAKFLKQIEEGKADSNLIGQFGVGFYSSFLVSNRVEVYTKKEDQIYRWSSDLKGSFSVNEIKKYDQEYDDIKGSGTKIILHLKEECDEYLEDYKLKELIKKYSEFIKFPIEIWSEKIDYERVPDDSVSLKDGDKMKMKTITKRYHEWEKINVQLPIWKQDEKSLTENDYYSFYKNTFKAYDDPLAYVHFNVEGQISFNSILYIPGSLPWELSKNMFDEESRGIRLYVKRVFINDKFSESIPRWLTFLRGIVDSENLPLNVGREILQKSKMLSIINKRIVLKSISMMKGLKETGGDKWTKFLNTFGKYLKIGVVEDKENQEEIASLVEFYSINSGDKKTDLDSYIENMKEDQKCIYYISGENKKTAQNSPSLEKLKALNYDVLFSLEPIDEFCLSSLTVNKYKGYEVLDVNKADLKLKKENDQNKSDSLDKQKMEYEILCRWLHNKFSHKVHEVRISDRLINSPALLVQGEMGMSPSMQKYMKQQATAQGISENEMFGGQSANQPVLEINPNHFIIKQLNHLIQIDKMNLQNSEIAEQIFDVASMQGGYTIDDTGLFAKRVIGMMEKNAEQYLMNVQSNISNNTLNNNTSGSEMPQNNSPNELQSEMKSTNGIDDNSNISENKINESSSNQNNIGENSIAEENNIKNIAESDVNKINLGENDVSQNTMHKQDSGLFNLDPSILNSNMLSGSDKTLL
In short: (§1)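 Recombinant Pf Hsp90 proteins were expressed in E. coli BL21 DE3 pLysS in LB, induced with 0.5 mM IPTG for 18 h at 20 °C. They were purified by His-affinity then size exclusion, keeping the 33 kDa fractions. Ligand was titrated in 1:1 dilutions against 100 nM protein with 5% DMSO. MST was run at 40% LED and 40% MST power.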

Plasmodium falciparum = assay: Antiplasmodial activity against Plasmodium falciparum NF54 infected in human erythrocytes assessed as growth inhibition by [3H]hypoxanthine incorporation assay; format: functional, organism-based
L6 = assay: Cytotoxicity against rat L6 cells after 72 hrs by Alamar Blue assay; format: cell-based
[1] = Ratio of IC50 for rat L6 cells to IC50 for Plasmodium falciparum NF54
In short: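 Ratio of two IC50s. P. falciparum NF54 was grown in human erythrocytes (Trager–Jensen) for a 72 h assay window, with growth read as [3H]hypoxanthine incorporation. Cytotoxicity was measured in rat skeletal myoblast L6 cells.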

[2] = tested on: Heat-shock protein (Plasmodium falciparum), Q25869 [K313Q]; assay: Inhibition of Plasmodium falciparum HSP90 K313Q mutant expressed in yeast assessed as growth inhibition of host at 100 uM after 72 hrs
[3] = Inhibition of Plasmodium falciparum HSP90 ISG-LGA mutant expressed in yeast assessed as growth inhibition of host after 72 hrs
In short: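 Host was an isogenic S. cerevisiae strain derived from DP533 (Δhsc82 Δhsp82 pdr5), carrying Flag-tagged PfHsp90 ISG-LGA/K313Q from a low-copy plasmid as its only Hsp90. Cultures were diluted to OD600 0.1 in minimal medium with 2% DMSO. OD600 was read every 30 min for 72 h. Growth % was maximal growth-curve slope relative to solvent-only; IC50 from triplicate dose-response.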

[4] = Binding affinity to N-terminal FLAG-tagged Plasmodium falciparum recombinant HSP90 R98K mutant expressed in Escherichia coli BL21(DE3) by microscale thermophoresis assay; in short: as §1
[5] = Binding affinity to N-terminal FLAG-tagged Plasmodium falciparum recombinant HSP90 ISG-LGA mutant expressed in Escherichia coli BL21(DE3) by microscale thermophoresis assay; in short: as §1

Sequence of Heat-shock protein (Plasmodium falciparum), Q25869 [K313Q] (Q25869 whole entry K313Q): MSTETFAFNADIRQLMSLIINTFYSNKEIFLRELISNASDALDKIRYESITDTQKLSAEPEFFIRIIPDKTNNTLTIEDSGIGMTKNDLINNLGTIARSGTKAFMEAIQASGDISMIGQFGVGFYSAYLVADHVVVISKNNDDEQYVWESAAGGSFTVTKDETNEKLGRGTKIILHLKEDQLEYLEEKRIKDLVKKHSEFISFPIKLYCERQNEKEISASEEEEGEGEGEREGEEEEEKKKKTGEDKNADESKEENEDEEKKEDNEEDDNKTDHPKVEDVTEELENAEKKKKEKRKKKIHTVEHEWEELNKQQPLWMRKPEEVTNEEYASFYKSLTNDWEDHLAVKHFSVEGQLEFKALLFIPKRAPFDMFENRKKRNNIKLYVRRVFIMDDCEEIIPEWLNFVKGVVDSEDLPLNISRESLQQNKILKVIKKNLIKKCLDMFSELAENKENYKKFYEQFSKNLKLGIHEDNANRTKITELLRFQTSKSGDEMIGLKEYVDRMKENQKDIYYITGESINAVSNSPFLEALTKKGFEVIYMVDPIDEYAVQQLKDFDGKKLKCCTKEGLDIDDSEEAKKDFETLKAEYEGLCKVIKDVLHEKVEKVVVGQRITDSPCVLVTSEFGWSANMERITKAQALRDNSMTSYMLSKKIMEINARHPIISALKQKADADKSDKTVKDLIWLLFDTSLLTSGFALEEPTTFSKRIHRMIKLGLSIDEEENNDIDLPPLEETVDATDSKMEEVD

Row | SMILES | Kd (HSP90) [µM] | IC50 (Plasmodium falciparum; Plasmodium falciparum, NF54) [µM] | IC50 (L6; Rattus norvegicus, L6, 72 h) [µM] | Ratio IC50 [1] | also measured
1 | COCC(=O)Nc1c(C(=O)OC)n(CCC(C)C)c2ncc(NC3CCCCCCC3)cc12 | 25.4 | 5.02 | 56 | >10 | –
2 | COCC(=O)Nc1c(C(=O)OC)n(CCC(C)C)c2ncc(NC(C)C)cc12 | 175 | 13.8 | 56 | 4 | –
3 | COCCn1c(C(=O)OC)c(NC(=O)Cc2ccccc2)c2cc(NC3CCCCCCC3)cnc21 | – | – | – | – | inhibition [2]: Active
4 | COCC(=O)Nc1c(C(=O)OC)n(CCC(C)C)c2ncc(NC(C)CCC=C(C)C)cc12 (racemic) | 14.1 | 5.75 | 63 | >10 | IC50 [3]: 61.2 µM; Kd [4]: 16.5 µM
5 | COCC(=O)Nc1c(C(=O)OC)n(C)c2ncc(NC(C)CCC=C(C)C)cc12 (racemic) | 115 | – | – | – | –
6 | COC1=C2C[C@@H](C)C[C@H](OC)[C@H](O)[C@@H](C)/C=C(\C)[C@H](OC(N)=O)[C@@H](OC)/C=C\C=C(/C)C(=O)NC(=CC1=O)C2=O [GELDANAMYCIN] | – | – | – | – | Kd [5]: 0.103 µM; IC50 (Plasmodium falciparum): 0.148 µM; IC50 (L6; l6): 6 µM
